Laboratory results reported in ChEMBL document CHEMBL4513216, “Probing the Open Global Health Chemical Diversity Library for Multistage-Active Starting Points for Next-Generation Antimalarials” (ACS Infect Dis, 2020).

assay: Toxicity liver stage against HepG2, at 10uM; format: cell-based; parameters: test concentration 10 uM, cell line HepG2-A16-CD81EGFP; settings: human, HepG2-A16-CD81EGFP cells; read-out: INHIBITION
Procedure, shortened: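 Uninfected HepG2-A16-CD81EGFP cells, 3 × 10^3 per well, 1536-well, plated on prespotted compound at 10 μM final, parasite-free screening media added to match infected plates; puromycin 10 μM positive, DMSO 0.5% negative; run in parallel with 48 h PbLuc assay at 37 °C, 5% CO2; viability by CellTiter-Glo luminescence, normalized to controls.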

SMILES	cytotoxicity at 10 µM [%]
COC(=O)COn1c(SC(C)C)nc2ccccc2c1=O	-6.17
COc1ccc(NC(=O)C2OC(c3cccs3)=NN2C(C)=O)cc1 (centres undefined)	-1.6
CC(C)(Oc1ccc(C(N)=O)cc1)C(=O)N(CCC#N)CC1CCCO1 (centres undefined)	5.55
COc1ccccc1CN1CC(O)CN(S(=O)(=O)C(C)C)CC1=O (centres undefined)	-12.4
CCOC(=O)N1CC(=O)N(CCc2ccccc2)CC(O)C1 (centres undefined)	-4.73
CC(C)CNC(=O)Cc1cnc(-n2cccc2)s1	-3.66
COc1cn(CC(=O)N2CCN(c3ccc(Cl)cc3)CC2)c(C)cc1=O	1.82
CCN(CC)C(=O)CSc1nc2c(cnn2CCO)c(=O)[nH]1	1.29
O=S(=O)(NCC(O)c1ccoc1)c1ccc(Br)s1 (centres undefined)	5.76
CN1[C@H](CN2CCCC2)C[C@@H]2CN(C(=O)c3ccsc3)CC[C@@H]21	0.847
CN(C)CCNC(=O)c1noc2c1CN(C(=O)N(C)C)CC2	10.6
CS(=O)(=O)N1CCC2(CCCN(c3ncc(F)cn3)C2)C1 (centres undefined)	5.19
c1cnc(OCc2nnc3n2CCN(Cc2ccco2)C3)nc1	-2.12
c1cc(-c2nnn3c2COC(CNCC2CCOCC2)C3)ccn1 (centres undefined)	-23.8
CS(=O)(=O)N1C[C@@H]2COC[C@@H](CC(=O)N3CCCCO3)[C@@H]2C1	10.6
CC(C)(C)NC(=O)c1nn(C2CCS(=O)(=O)C2)c2c1CCCC2 (centres undefined)	10.1
COc1ccc(NC(=O)CCSc2ccc3nncn3n2)c(OC)c1	-15.3
CC(C)NC(=O)N1CCC2(CC(C(=O)NCc3cccnc3)=NO2)C1 (centres undefined)	-0.8
CN(C)CCn1nc(C2CCN(Cc3ccccc3)C2)c2cccnc21 (centres undefined)	-7.47
Cn1ccc(C(=O)N2CCC(Cc3ccc4ncccc4c3)CC2)n1	13.7
COCCNc1ccc(CC2CCCN(c3ncccn3)C2)nn1 (centres undefined)	3.81
Cc1cc(N(C)C)cc(C2CCN(S(=O)(=O)c3cccnc3)C2)n1 (centres undefined)	4.26

SMILES	cytotoxicity at 10 µM [%]
Cc1c(CN2C[C@@H](O)[C@H](Oc3cccc(F)c3)C2)cnn1C	-8.21
Cc1nn(C)cc1S(=O)(=O)NC1(CN2CCOCC2)CCCCC1	-8.27
Cc1ccc2c(c1)C(=O)NCC1(CCN(C(=O)c3ccccn3)CC1)O2	-25
Cc1ccccc1-c1cncc(C2CCN(Cc3cnn(C)c3)CC2)n1	-30.6
Cc1cc(C)n(Cc2ccc(C(=O)N3CCOCC3(C)C)cc2)n1	-9.23
CC(=O)NC1CCN(C(=O)Nc2cccc(C(F)(F)F)c2)CC1	-6.74
O=C(OCCF)c1cccc(C(=O)N2CCCC2)n1	0.684
Cc1ccc(-c2noc(Cn3nc(C(N)=O)ccc3=O)n2)cc1	-1.6
COC1CCN(CCNC(=O)NC(C)c2cccc(Cl)c2)CC1 (centres undefined)	-2.46
CCN(CC)C(=O)CCCNC(=O)c1csc(NC2CC2)n1	8.67
CCc1nc(C(=O)N(C)CC(=O)N(C)C)nn1-c1ccccc1Cl	-23.5
COc1cccc(S(=O)(=O)CCN2CCN(CC(F)F)CC2)c1	-3.96
COc1ccccc1C(=O)NS(=O)(=O)c1cncc(Br)c1	-6.05
CC(C)NC(=O)Nc1ccc(CS(C)(=O)=O)cc1	1.69
CCCc1noc(CCC(=O)N2CCCCC2Cn2cc(C)cn2)n1 (centres undefined)	-0.232
COc1ccc(CNC(=O)NCc2ccc(C(N)=O)cc2)cn1	-2.94
Cc1ncc(CN(C)C(=O)Nc2cccc(C(=O)N3CCOCC3)c2)s1	11.6
Cc1nn(C)c(C)c1OCC(=O)N1CCCCC1	2.23
CCC(CC)(CC)NC(=O)Nc1nnc(-c2ccccn2)s1	-2.27
NC(=O)Cn1ccc(NC(=O)C2(c3cccc(F)c3)CCC2)n1	-5.75
NC(=O)c1ccc(OCC(=O)N2CCCC2c2ccc[nH]2)cc1 (centres undefined)	-5.82
NS(=O)(=O)c1ccc(CNCC(=O)NCc2ccc(Cl)cc2Cl)cc1	-48.6

SMILES	cytotoxicity at 10 µM [%]
COc1cc(NC2CCCNC2)cc(OC)c1 (centres undefined)	-9.57
COc1ccc(CNC(C)c2cnc3cc(C)nn3c2C)cc1 (centres undefined)	-4.86
Cc1cc(Br)c(O)c(C(=O)N2CCC(CN3CCCCCC3)CC2)c1	8.29
CC(C)c1noc(CS(=O)(=O)CC(=O)NCc2cccs2)n1	2.71
CC(Sc1nnc(C2CC2)n1CC(N)=O)c1ccc(F)c(Cl)c1 (centres undefined)	4.26
Cc1ccc(CC2CCCN2CC(=O)NCc2ccccn2)cc1 (centres undefined)	6.46
OCc1nnc2n1CCN(c1cnccn1)C2	5.59
CC(C)NC(=O)N1CC[C@H]2N(C)CC[C@@]2(C(=O)Nc2cccnc2)CC1	-109
CS(=O)(=O)N1C[C@@H]2COC[C@]2(COCC(=O)N2CCCC2)C1	-114
CN1CCN(S(=O)(=O)C2CC2)Cc2cccnc21	-108
CC(C)N1Cc2c(C(=O)N3CCN(C)CC3)nn(C)c2C1	-104
CCN1CCC2(COCc3cnc(-c4cccnc4)nc32)C1 (centres undefined)	4.04
CC(=O)NCC(=O)N1CCN(CC2CC2)c2ncccc2C1	0.359
Cc1cnc(C)c(N2CCCC(C/C=C/c3ccccc3)(C(=O)O)C2)n1 (centres undefined)	9.42
O=C(CCC1CCCN(S(=O)(=O)C2CC2)C1)Nc1ccc(Cl)cc1 (centres undefined)	3.69
Cc1nc(CN(C)C(=O)Nc2cccc(C)c2C)no1	-0.739
CCN(Cc1cn(C)nc1-c1ccc2c(c1)OCCO2)CC1CCCO1 (centres undefined)	2.85
COc1cc(C)cc(C(C(=O)O)N(C)CCN2CCCC2)c1OC (centres undefined)	0.712
CCN(CC1CCCCO1)C(=O)CCNC(=O)c1ccccc1F (centres undefined)	-42.9
CN(C)CCN(C)C1CCCN(C(=O)c2ccc(Cn3ccnc3)o2)C1 (centres undefined)	6.69
O=C(COc1ccccc1O)N1CCOC(C(F)(F)F)C1 (centres undefined)	-2.3
CCN(C)S(=O)(=O)NCC1CCN(Cc2ccccc2F)C1 (centres undefined)	-2.48

SMILES	cytotoxicity at 10 µM [%]
Cn1nc(C2CC2)c2c1NC(=O)CC2c1cc(CN2CCCC2)cs1 (centres undefined)	-2.2
c1cc2c(cc1OC[C@@H]1CCCN3CCCC[C@H]13)OCCO2	-2.48
CC(C)N1CCOC(CC(=O)N2CCCN(Cc3cccs3)CC2)C1 (centres undefined)	-12.2
Cn1c(C2CCCN2C(=O)c2cn(CCN)nn2)nc2ccccc21 (centres undefined)	3.76
Cc1nn(C)c2nc(NC(C)c3n[nH]c(=O)[nH]3)sc12 (centres undefined)	4.91
CCN(CC)C(=O)c1ccc(Cl)c(NC(=O)c2csnn2)c1	7.3
CNc1ncc(CN(C)C(=O)c2cccc(-n3cnnc3)c2)cn1	1.5
CN(C)C(=O)CN1CC=C(c2cnn(Cc3ccccc3)c2)CC1	-6.12
CCn1c(C2CCN(Cc3cc(C)n(NC(C)=O)c3C)CC2)n[nH]c1=O	4.74
CCCc1nnc(C(=O)N(C)Cc2cnc3ccccn23)o1	-3.41
CC(=O)Nc1ccc(Oc2cccc(CN3CCCC3)c2)cc1	-14
Cc1nc(O)cc(C2CCCN(C(=O)CN(C)c3ccccc3)C2)n1 (centres undefined)	12.8
Cc1ccccc1C1CCN(CCn2cc(-c3nccn3C)nn2)C1 (centres undefined)	4.96
CO[C@H]1C[C@@H](O)C12CCN(C(=O)CCSCc1ccc(F)cc1)CC2	-5.22
CCS(=O)(=O)c1ncc(CN(C)Cc2ccccc2OC)n1CCOC	-2.23
CCN(Cc1cnn(C)c1)C(=O)c1ccc(C)c(N2CCNC2=O)c1	-7.08
COc1ccc(OC2CCN(C(=O)CCc3nc(Cl)n[nH]3)CC2)cc1	4.47
Cc1nn(C)cc1C(=O)N1CCCC(c2nccn2Cc2cscn2)C1 (centres undefined)	-4.32
Cc1ccnc(NC(=O)C(C)Cn2cncn2)c1 (centres undefined)	0.298
CC(Nc1cccc(CN2CCOC2=O)c1)C(=O)Nc1cccc(F)c1 (centres undefined)	-9.16
Cc1ccc(CC(=O)N2CCN(CC(O)C(C)(C)C)CC2)cn1 (centres undefined)	-4.51
Cc1noc(C)c1CC(=O)N1CCN(Cc2cscn2)CC1	-8.72

SMILES	cytotoxicity at 10 µM [%]
Cc1nnc2n1CCN(Cc1csc(-c3ccc(F)cc3)n1)C2	-6.78
CN(CCNC(=O)Nc1ccncc1)C1CCCCC1	-0.39
Cc1nc(NC2CCCCC2)cc(C2CCCNC2)n1 (centres undefined)	-30.3
COCCN1CCc2c(cnc(-c3ccoc3)c2C(=O)O)C1	0.908
CCC(CC)C(=O)N1CCC2(C1)CN(c1ccccc1)C(=O)CN2C (centres undefined)	3.5
CCc1nc2ccccc2c(=O)n1CC1(O)CCNCC1	-15.3
CNC(=O)[C@H]1C[C@@H]2CN(Cc3csc(C)n3)C[C@@H]2N1S(C)(=O)=O	-3.78
Cc1ccc(C(=O)N2CCC3(CC2)CCN(CCN(C)C)C3=O)cn1	5.36
CN(Cc1cccnc1)Cc1cn2c(n1)CN(C1CCOC1)CC2 (centres undefined)	6.2
CC(C)c1cc(C(=O)N2CCOC3(CCNCC3)C2)no1	3.65
Cc1ccc(C(=O)N2Cc3c(CN4CCCCC4)nn(C)c3C2)o1	-1.94
CC(C)c1cc(C(=O)N2CCc3nc(C4CCCN4)ncc3C2)cs1 (centres undefined)	-16.5
CC(=O)N1CCCCC12CCCN(Cc1ccco1)C2 (centres undefined)	4.59
c1cnn(Cc2nnc3n2CCCN(CC2CCOCC2)C3)c1	2.6
CN(C)C[C@]12COC[C@H]1CN(Cc1ccc3c(c1)OCO3)C2	-123
O=C1COC2(CCN(C(=O)c3ccco3)CC2)CN1Cc1ccccn1	6.45
Cc1ccccc1CN1C[C@H]2CC[C@@H](C1)N(CC1CCC1)C2=O	4.86
O=C(c1cnccn1)N1C[C@H]2CC[C@@H](C1)N(C(=O)Cc1ccsc1)C2	-13.3
COc1ccc(-n2cc3nc(N)[nH]cc-3c2=O)cc1	6.25
Cc1cc(C(=O)NC2CCC3(CCC(=O)N3C)CC2)no1 (centres undefined)	-0.361
CCOc1ccc(C(=O)N2C[C@@H]3CC[C@H]2CN(C)C3)cc1OCC	-15.7
